Reference: ChEMBL document CHEMBL1129984, “Synthesis and pharmacological characterization of enantiomerically pure muscarinic agonists: difluoromuscarines” (J Med Chem, 1997)

What was measured:
[1] = target: Muscarinic acetylcholine receptor M3 (Cavia porcellus) (UniProt Q8VH26); assay: Intrinsic adtivitiy was measured by the ratio between the maximum response and the maximum response of muscarine in guinea pig bladder at Muscarinic acetylcholine receptor M3; format: functional
Procedure, shortened: (§1)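 Isolated guinea pig tissues in PSS. Responses are expressed as a percentage of the maximal response in the control curve. Potency is given as pD₂ (−log ED₅₀, the agonist concentration producing 50% of maximal contraction). […] Parallel tissues received only (±)-muscarine to check sensitivity. 6–10 observations, mean ± SEM.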

[2] = target: Muscarinic acetylcholine receptor M3 (Cavia porcellus) (UniProt Q8VH26); assay: Intrinsic adtivitiy was measured by the ratio between the maximum response and the maximum response of muscarine in guinea pig ileum at Muscarinic acetylcholine receptor M3; format: functional, tissue-based; procedure, shortened: as §1
[3] = target: Muscarinic acetylcholine receptor M3 (Cavia porcellus) (UniProt Q8VH26); assay: Muscarinic potency was evaluated on guinea pig bladder at Muscarinic acetylcholine receptor M3 (expressed as -logED50); format: functional; procedure, shortened: as §1
[4] = target: Muscarinic acetylcholine receptor M3 (Cavia porcellus) (UniProt Q8VH26); assay: Muscarinic potency was evaluated on guinea pig ileum at Muscarinic acetylcholine receptor M3 (expressed as -logED50); format: functional, tissue-based; procedure, shortened: as §1
[5] = system: Muscarinic acetylcholine receptor M2 (Cavia porcellus); assay: Muscarinic potency was evaluated on guinea pig heart (force) at Muscarinic acetylcholine receptor M2 (expressed as -logED50)
[6] = system: Muscarinic acetylcholine receptor M2 (Cavia porcellus); assay: Intrinsic activity was measured as the ratio between the maximum response and the maximum response of muscarine in guinea pig heart at Muscarinic acetylcholine receptor M2
Cavia porcellus [7] = species: Cavia porcellus; assay: Dissociation constant was evaluated on guinea pig bladder at M3 muscarinic receptor
Procedure, shortened: (§2)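 Dissociation constants and relative efficacies derived from guinea pig tissue agonist responses by the Furchgott and Bursztyn method.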

Cavia porcellus [8] = species: Cavia porcellus; assay: Dissociation constant was evaluated on guinea pig heart (force) at M2 muscarinic receptor; procedure, shortened: as §2
Cavia porcellus [9] = species: Cavia porcellus; assay: Dissociation constant was evaluated on guinea pig heart (rate) at M2 muscarinic receptor; procedure, shortened: as §2
Cavia porcellus [10] = species: Cavia porcellus; assay: Dissociation constant was evaluated on guinea pig ileum at M3 muscarinic receptor; procedure, shortened: as §2
[11] = target: T1, Muscarinic acetylcholine receptor M2 (Rattus norvegicus) (UniProt P10980); assay: Muscarinic potency was evaluated at cardiac Muscarinic acetylcholine receptor M2 mediating Bradycardia in the pithed rat (Decrease in heart rate); format: functional
T1 sequence (whole entry): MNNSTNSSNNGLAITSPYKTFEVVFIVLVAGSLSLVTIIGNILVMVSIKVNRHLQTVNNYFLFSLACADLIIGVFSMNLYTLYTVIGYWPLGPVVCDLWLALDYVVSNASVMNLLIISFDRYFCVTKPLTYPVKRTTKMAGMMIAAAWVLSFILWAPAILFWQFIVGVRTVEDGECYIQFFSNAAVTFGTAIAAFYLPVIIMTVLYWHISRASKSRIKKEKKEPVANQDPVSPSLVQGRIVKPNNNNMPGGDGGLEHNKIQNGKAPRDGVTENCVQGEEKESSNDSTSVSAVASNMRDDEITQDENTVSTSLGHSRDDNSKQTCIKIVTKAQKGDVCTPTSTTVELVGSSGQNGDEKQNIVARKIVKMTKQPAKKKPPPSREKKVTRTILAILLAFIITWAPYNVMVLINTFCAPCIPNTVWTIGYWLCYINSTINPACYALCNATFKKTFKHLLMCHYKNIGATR
Procedure, shortened: (§3)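 Pithed rats, artificially respired at 60 cycles/min, 1 mL/100 g, and equilibrated ≥30 min until heart rate was stable (basal 300 ± 8 beats/min). Agonists in 0.9% saline given iv at 0.1 mL/100 g, with full recovery between single doses. Heart rate measured from the carotid pressure pulse. ED₅₀ read graphically from dose–response curves. 5–9 observations, mean ± SEM.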

[12] = target: Muscarinic acetylcholine receptor M3 (Cavia porcellus) (UniProt Q8VH26); assay: Relative efficacy was evaluated on guinea pig bladder at Muscarinic acetylcholine receptor M3; format: functional; procedure, shortened: as §2
[13] = target: Muscarinic acetylcholine receptor M3 (Cavia porcellus) (UniProt Q8VH26); assay: Relative efficacy was evaluated on guinea pig ileum at Muscarinic acetylcholine receptor M3; format: functional, tissue-based; procedure, shortened: as §2
[14] = target: T2, Muscarinic acetylcholine receptor M2 (Homo sapiens) (UniProt P08172); assay: Relative efficacy was evaluated on guinea pig heart (rate) at Muscarinic acetylcholine receptor M2; format: functional; conditions: Cavia porcellus; target entry is the homologue from another species; procedure, shortened: as §2
T2 sequence (whole entry): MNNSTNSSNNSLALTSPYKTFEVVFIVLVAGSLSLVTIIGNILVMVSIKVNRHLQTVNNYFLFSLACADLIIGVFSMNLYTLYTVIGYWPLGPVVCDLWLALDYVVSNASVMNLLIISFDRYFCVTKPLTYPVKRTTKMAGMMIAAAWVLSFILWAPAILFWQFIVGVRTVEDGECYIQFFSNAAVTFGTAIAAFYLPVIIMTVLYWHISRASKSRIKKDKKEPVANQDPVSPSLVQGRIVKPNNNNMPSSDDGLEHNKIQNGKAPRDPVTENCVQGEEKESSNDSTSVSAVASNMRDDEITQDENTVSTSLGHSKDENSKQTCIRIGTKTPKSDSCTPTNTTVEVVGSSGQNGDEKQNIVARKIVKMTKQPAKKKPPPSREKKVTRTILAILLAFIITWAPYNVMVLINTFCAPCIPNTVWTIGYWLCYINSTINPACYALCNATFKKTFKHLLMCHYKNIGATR

[15] = target: T2, Muscarinic acetylcholine receptor M2 (Homo sapiens); assay: Relative efficacy was evaluated on guinea pig heart (force) at Muscarinic acetylcholine receptor M2; format: functional; conditions: Cavia porcellus; target entry is the homologue from another species; procedure, shortened: as §2
[16] = target: T3, Muscarinic acetylcholine receptor M1 (Rattus norvegicus) (UniProt P08482); assay: Muscarinic potency was evaluated at ganglionic Muscarinic acetylcholine receptor M1 mediating Tachycardia in the pithed rat (Increase in heart rate); procedure, shortened: as §3
T3 sequence (whole entry): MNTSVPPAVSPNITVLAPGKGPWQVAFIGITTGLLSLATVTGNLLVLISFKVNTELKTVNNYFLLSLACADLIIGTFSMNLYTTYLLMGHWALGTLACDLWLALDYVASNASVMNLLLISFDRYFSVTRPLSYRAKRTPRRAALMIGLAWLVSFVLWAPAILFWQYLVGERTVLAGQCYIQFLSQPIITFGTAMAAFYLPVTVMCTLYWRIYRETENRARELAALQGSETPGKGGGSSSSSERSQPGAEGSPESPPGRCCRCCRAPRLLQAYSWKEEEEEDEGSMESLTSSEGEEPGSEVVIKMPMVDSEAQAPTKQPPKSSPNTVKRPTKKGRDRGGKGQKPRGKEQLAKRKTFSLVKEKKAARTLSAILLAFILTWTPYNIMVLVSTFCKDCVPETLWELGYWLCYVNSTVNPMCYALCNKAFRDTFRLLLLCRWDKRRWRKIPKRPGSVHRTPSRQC

[17] = system: Muscarinic acetylcholine receptor M2 (Cavia porcellus); assay: Muscarinic potency was evaluated on guinea pig heart (rate) at Muscarinic acetylcholine receptor M2

Sequence of Muscarinic acetylcholine receptor M3 (Cavia porcellus) (Q8VH26 1-587): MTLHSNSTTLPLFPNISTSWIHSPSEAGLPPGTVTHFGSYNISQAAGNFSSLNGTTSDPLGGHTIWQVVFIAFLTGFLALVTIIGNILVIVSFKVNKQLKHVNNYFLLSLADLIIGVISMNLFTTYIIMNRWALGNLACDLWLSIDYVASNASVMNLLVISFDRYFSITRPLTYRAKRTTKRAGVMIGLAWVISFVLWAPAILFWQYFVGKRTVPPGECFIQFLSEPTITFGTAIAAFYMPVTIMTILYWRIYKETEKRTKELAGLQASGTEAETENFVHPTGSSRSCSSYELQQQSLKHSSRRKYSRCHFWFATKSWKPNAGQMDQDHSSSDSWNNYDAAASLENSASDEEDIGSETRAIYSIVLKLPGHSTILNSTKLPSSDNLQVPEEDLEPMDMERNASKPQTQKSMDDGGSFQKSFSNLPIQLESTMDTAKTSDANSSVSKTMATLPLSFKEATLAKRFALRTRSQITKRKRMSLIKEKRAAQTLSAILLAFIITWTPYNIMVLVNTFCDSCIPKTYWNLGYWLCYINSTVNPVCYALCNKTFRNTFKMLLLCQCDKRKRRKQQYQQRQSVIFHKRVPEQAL

Row | Structure (SMILES) | Intrinsic activity [1] | Intrinsic activity [2] | pD2 [3] | pD2 [4] | pD2 [5] | Intrinsic activity [6] | -Log Kd (Cavia porcellus [7]) | -Log Kd (Cavia porcellus [8]) | -Log Kd (Cavia porcellus [9]) | -Log Kd (Cavia porcellus [10]) | ED50 [11] | Relative efficacy [12] | Relative efficacy [13] | Relative efficacy [14] | Relative efficacy [15] | ED50 [16] | -Log ED50 [17]
1 | C[C@@H]1O[C@@H](C[N+](C)(C)C)CC1(F)F | 1 | 0.97 | 4.16 | 5.33 | 6.28 | 1 |  |  |  |  |  |  |  |  |  |  | 
2 | C[C@H]1O[C@H](C[N+](C)(C)C)CC1(F)F | 0.67 | 0.99 | 3.95 | 4.85 | 5.77 | 0.98 |  |  |  |  |  |  |  |  |  |  | 
3 | C[C@@H]1O[C@H](C[N+](C)(C)C)C[C@H]1F | 0.88 | 0.95 | 5.66 | 7.36 | 6.73 | 0.98 | 4.39 | 4.67 | 5.77 | 5.72 | 0.0235 mg/kg | 1.5 | 3 | 0.2 | 1.2 | 0.0045 mg/kg | 6.87
4 | C[C@@H]1O[C@H](C[N+](C)(C)C)CC1(F)F | 0.83 | 0.99 | 5.23 | 5.8 | 6.56 | 1 | 4.4 | 4.37 | 3.39 | 4.7 | 0.14 mg/kg | 0.6 | 0.9 | 23 | 1.6 | 0.05 mg/kg | 6.58
5 | C[C@@H]1O[C@H](C[N+](C)(C)C)C[C@H]1O (racemic) [MUSCARINE] |  | 1 | 5.69 | 7.1 |  |  | 4.62 |  |  | 5.95 |  |  |  |  |  |  | 
6 | C[C@H]1O[C@@H](C[N+](C)(C)C)CC1(F)F | 0.95 | 0.98 | 3.82 | 5.53 | 5.76 | 0.97 | 3.71 | 3.64 | 3.48 | 4.47 | 0.274 mg/kg | 0.2 | 0.8 | 10 | 1.3 | 0.1 mg/kg | 6.31
